Results from ChEMBL document CHEMBL2417395, “Synthesis and biological evaluation of novobiocin analogues as potential heat shock protein 90 inhibitors” (Bioorg Med Chem, 2013).
pIC50: −log10 of the molar value. Each block holds one compound with its values, some of them ahead of it. Active and inactive are the calls of the source. No cut-off for these calls is given here.

Experiments:
Mus musculus [1] = species: Mus musculus; experiment: Inhibition of HSP90 in mouse 3T3-Y9-B12 cells assessed as activation of HSF1 at 1000 uM after overnight incubation by GFP reporter gene assay relative to control; assay type: cell-based
Outline: (§1)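 3T3-Y9-B12 mouse fibroblasts carrying a GFP gene under a minimal heat-shock element; near-confluent monolayers given serial dilutions in triplicate wells overnight, DMSO ≤0.25% vehicle, GA 0.5 µM positive control; after PBS wash, fluorescence at 485/525 nm, normalized to DMSO.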

SK-BR-3 [2] = experiment: Cell cycle arrest in human SKBR3 cells assessed as accumulation at G0/G1 phase at 1000 uM after 48 hrs by flow cytometric analysis (reference value: 54 +/- 2%); assay type: functional
MCF7 [3] = experiment: Cytotoxicity against ER-positive human MCF7 cells expressing low level of HER2 after 3 days by MTT assay; assay type: functional, cell-based; conditions: MCF7, 72 h
Outline: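 MCF-7 seeded 2,000 cells/well, serial dilutions added after 24 h, 72 h exposure; MTT at 500 µg/mL final, 3 h at 37 °C, formazan dissolved in DMSO, absorbance 570 nm minus 650 nm background. Triplicates, at least two experiments; IC50 = concentration cutting viable signal by 50% of DMSO control.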

SK-BR-3 [4] = experiment: Cell cycle arrest in human SKBR3 cells assessed as accumulation at G2/M phase at 1000 uM after 48 hrs by flow cytometric analysis (reference value: 21 +/- 1%); assay type: functional
SK-BR-3 [5] = experiment: Cytotoxicity against ER-negative human SKBR3 cells expressing high level of HER2 after 3 days by MTT assay; assay type: functional, cell-based; conditions: SK-BR-3, 72 h
Outline: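 SKBR3 cells in RPMI 1640 with 10% FBS exposed to serial dilutions for 3 days; MTT dye-reduction read-out of relative viable cell number. IC50 taken as concentration giving 50% reduction versus DMSO-treated cells.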

Heat shock protein HSP90 [6] = target: T1, Heat shock protein HSP90 (Homo sapiens, UniProt P07900+P08238); experiment: Inhibition of HSP90 in human SKBR3 cells assessed as aggregation of intracellular HER2 at 1000 uM after 18 hrs by DAPI staining-based immunofluorescence microscopic analysis; assay type: cell-based; conditions: SK-BR-3
Outline: (§2)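 SKBR3 in chamber slides adhered overnight, treated 18 h, fixed 4% paraformaldehyde, permeabilized 1% Triton X-100, goat-serum block; anti-HER2 (20 µg/mL) then Alexa Fluor 488 secondary (2 µg/mL) on ice, DAPI nuclear counterstain; imaged at 160× with identical exposures. GA 0.5 µM positive control.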

SK-BR-3 [7] = experiment: Cell cycle arrest in human SKBR3 cells assessed as accumulation at S phase at 1000 uM after 48 hrs by flow cytometric analysis (reference value: 19 +/- 6%); assay type: functional
Oryctolagus cuniculus [8] = species: Oryctolagus cuniculus; experiment: Inhibition of HSP90 in rabbit reticulocyte lysate assessed as inhibition of heat-denatured luciferase refolding after 30 mins by luminescence plate reader analysis
Outline: (§3)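 Rabbit reticulocyte lysate with ATP regeneration (10 mM phosphocreatine, 1 mM ATP, 17.5 IU creatine kinase) preincubated with compound 20 min on ice; firefly luciferase (100 nM) heat-denatured 40 °C 8 min, diluted 10-fold into lysate; 28 °C, triplicate aliquots luminescence-read at 0, 15, 30, 60 min; mean RLU or % of DMSO.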

SK-BR-3 [9] = experiment: Cell cycle arrest in human SKBR3 cells assessed as accumulation at subG1 phase at 1000 uM after 48 hrs by flow cytometric analysis (reference value: 7 +/- 1%); assay type: functional
Heat shock protein HSP90 [10] = target: T1, Heat shock protein HSP90; experiment: Inhibition of HSP90 in human SKBR3 cells assessed as depletion of cell surface HER2 protein level at 100 uM after 18 hrs by immunofluorescence-based flow cytometric analysis relative to control; conditions: SK-BR-3
Outline: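 SKBR3 cells treated 18 h at 100 µM (controls: DMSO, GA 0.5 µM, NB 500 µM), trypsinized, blocked in goat serum/PBA (pH 7.6) on ice, anti-HER2 20 µg/mL 30 min then Alexa 488 secondary 2 µg/mL 20 min on ice; mean fluorescence intensity by flow cytometry, isotype antibody control.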

Oryctolagus cuniculus [11] = species: Oryctolagus cuniculus; experiment: Inhibition of HSP90 in rabbit reticulocyte lysate assessed as inhibition of heat-denatured luciferase refolding at 500 uM by luminescence plate reader analysis; conditions: TDE = time-dependent effect; outline: as §3
SK-BR-3 [12] = experiment: Cytotoxicity against human SKBR3 cells assessed as growth inhibition at 100 uM after 18 hrs by capillary-based flow cytometric analysis; assay type: functional, cell-based
Outline: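 Short-term viability: SKBR3 cells exposed overnight under the same conditions as the surface-HER2 screen, then stained with a DNA-staining viability reagent; viable cell number counted by capillary flow cytometry.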

Heat shock protein HSP90 [13] = target: T1, Heat shock protein HSP90; experiment: Inhibition of HSP90 in human MCF7 cells assessed as depletion of cell surface HER2 protein level after 18 hrs by flow cytometry
Heat shock protein HSP90 [14] = target: T1, Heat shock protein HSP90; experiment: Inhibition of HSP90 in human MCF7 cells assessed as depletion of total HER2 protein level at 12.5 to 25 uM after 18 hrs by Western blot analysis; assay type: cell-based
Outline: (§4)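 MCF-7 cells at 70% confluence treated 18 h; floating plus trypsinized cells pooled, lysed in NP-40 buffer (pH 7.4) with protease/phosphatase inhibitors; 20 µg protein on 7.5% SDS-PAGE, nitrocellulose, milk block; probed for HER2 (2.0 µg/mL monoclonal) or HSP72, alkaline-phosphatase secondary, NBT/BCIP development; Ponceau S loading check.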

SK-BR-3 [15] = experiment: Cell cycle arrest in human SKBR3 cells assessed as accumulation at G2/M phase at 12.5 uM after 48 hrs by flow cytometric analysis (reference value: 21 +/- 1%); assay type: functional
SK-BR-3 [16] = experiment: Cell cycle arrest in human SKBR3 cells assessed as accumulation at G2/M phase at 25 uM after 48 hrs by flow cytometric analysis (reference value: 21 +/- 1%); assay type: functional
Mus musculus [17] = species: Mus musculus; experiment: Inhibition of HSP90 in mouse 3T3-Y9-B12 cells assessed as activation of HSF1 at 0.78 to 25 uM after overnight incubation by GFP reporter gene assay relative to control; assay type: cell-based; outline: as §1
Heat shock protein HSP90 [18] = target: T1, Heat shock protein HSP90; experiment: Inhibition of HSP90 in human SKBR3 cells assessed as aggregation of intracellular HER2 at 25 uM after 18 hrs by DAPI staining-based immunofluorescence microscopic analysis; assay type: cell-based; conditions: SK-BR-3; outline: as §2
SK-BR-3 [19] = experiment: Cell cycle arrest in human SKBR3 cells assessed as accumulation at G0/G1 phase at 25 uM after 48 hrs by flow cytometric analysis (reference value: 54 +/- 2%); assay type: functional
SK-BR-3 [20] = experiment: Cell cycle arrest in human SKBR3 cells assessed as accumulation at subG1 phase at 12.5 to 25 uM by flow cytometric analysis; assay type: functional, cell-based; conditions: TDE = time-dependent effect
MCF7 [21] = experiment: Induction of HSP70 in human MCF7 cells by Western blot analysis; assay type: cell-based; outline: as §4
SK-BR-3 [22] = experiment: Cell cycle arrest in human SKBR3 cells assessed as accumulation at S phase at 12.5 uM after 48 hrs by flow cytometric analysis (reference value: 19 +/- 6%); assay type: functional
SK-BR-3 [23] = experiment: Cell cycle arrest in human SKBR3 cells assessed as accumulation at G0/G1 phase at 12.5 uM after 48 hrs by flow cytometric analysis (reference value: 54 +/- 2%); assay type: functional
SK-BR-3 [24] = experiment: Cell cycle arrest in human SKBR3 cells assessed as accumulation at subG1 phase at 25 uM after 48 hrs by flow cytometric analysis (reference value: 7 +/- 1%); assay type: functional
SK-BR-3 [25] = experiment: Cell cycle arrest in human SKBR3 cells assessed as accumulation at subG1 phase at 12.5 uM after 48 hrs by flow cytometric analysis (reference value: 7 +/- 1%); assay type: functional
SK-BR-3 [26] = experiment: Cell cycle arrest in human SKBR3 cells assessed as accumulation at S phase at 25 uM after 48 hrs by flow cytometric analysis (reference value: 19 +/- 6%); assay type: functional
Oryctolagus cuniculus [27] = species: Oryctolagus cuniculus; experiment: Inhibition of HSP90 in rabbit reticulocyte lysate assessed as inhibition of heat-denatured luciferase refolding at 100 uM by luminescence plate reader analysis; conditions: TDE = time-dependent effect; outline: as §3
SK-BR-3 [28] = experiment: Cell cycle arrest in human SKBR3 cells assessed as accumulation at subG1 phase after 48 hrs by flow cytometric analysis; assay type: functional, cell-based
Heat shock protein HSP90 [29] = target: T1, Heat shock protein HSP90; experiment: Inhibition of HSP90 in human MCF7 cells assessed as depletion of total HER2 protein level at 50 uM after 18 hrs by Western blot analysis relative to control; assay type: cell-based; outline: as §4

inhibition (Heat shock protein HSP90 [6]): Active
inhibition (Oryctolagus cuniculus [8]): Dose-dependent effect
inhibition (Heat shock protein HSP90 [10]): inactive
inhibition (Oryctolagus cuniculus [11]): tde
SMILES: CO[C@@H]1[C@@H](OC(N)=O)[C@@H](O)[C@H](Oc2ccc3c(O)c(NC(=O)c4ccc(O)c(CC=C(C)C)c4)c(=O)oc3c2C)OC1(C)C [NOVOBIOCIN]
fold change (FC) (Mus musculus [1]): 1.5
Activity (SK-BR-3 [2]): 57%
pIC50 (MCF7 [3]): 3.45
Activity (SK-BR-3 [4]): 10%
pIC50 (SK-BR-3 [5]): 3.46
Activity (SK-BR-3 [7]): 15%
Activity (SK-BR-3 [9]): 38%

EC50 (Heat shock protein HSP90 [13]): > 50 µM
inhibition (Heat shock protein HSP90 [10]): 40%
SMILES: CO[C@@H]1[C@@H](OC(=O)c2ccc(C)[nH]2)[C@@H](O)[C@H](Oc2ccc3c(O)c(NC(=O)c4cc5ccccc5[nH]4)c(=O)oc3c2C)OC1(C)C
growth inhibition (GI) (SK-BR-3 [12]): Active

inhibition (Heat shock protein HSP90 [14]): Active
inhibition (Heat shock protein HSP90 [18]): Active
inhibition (Oryctolagus cuniculus [8]): Dose-dependent effect
EC50 (Heat shock protein HSP90 [13]): 20 µM
inhibition (Heat shock protein HSP90 [10]): 40%
inhibition (Oryctolagus cuniculus [27]): tde
inhibition (Heat shock protein HSP90 [29]): 50%
SMILES: CO[C@@H]1[C@@H](OC(N)=O)[C@@H](O)[C@H](Oc2ccc3cc(NC(=O)c4cc5ccccc5[nH]4)c(=O)oc3c2C)OC1(C)C
growth inhibition (GI) (SK-BR-3 [12]): Active
Activity (SK-BR-3 [15]): 18%
Activity (SK-BR-3 [16]): 10%
pIC50 (MCF7 [3]): 5.22
fold change (FC) (Mus musculus [17]): < 2
pIC50 (SK-BR-3 [5]): 5.00
Activity (SK-BR-3 [19]): 56%
Activity (SK-BR-3 [20]): tde
Activity (MCF7 [21]): Active
Activity (SK-BR-3 [22]): 17%
Activity (SK-BR-3 [23]): 58%
Activity (SK-BR-3 [24]): 29%
Activity (SK-BR-3 [25]): 8%
Activity (SK-BR-3 [26]): 10%
Activity (SK-BR-3 [28]): Dose-dependent effect
